Drawing on ChEMBL document CHEMBL1122232, “Quantitative structure-inotropy relationship applied to substituted grayanotoxins” (J Med Chem, 1983), this text covers LD50 and pD2 for 13 molecules.

As usually defined, the LD50 is the dose expected to kill half of the subjects tested. Higher therefore signals a less toxic substance.

Data set [1] is described as follows: Lethal dose in guinea pig. The class given is toxicity, organism-based, Cavia porcellus. The settings on record: in vivo. A digest of the protocol: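 Male Hartley guinea pigs of about 350 g. LD50 determined by the up-and-down method.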
The species named for a further data set is Cavia porcellus. Put plainly: Positive inotropic effect was determined by measuring force of contraction of papillary muscle in guinea pig at a driving rate of 1.0 Hz. The class given is functional, Muscle tissue. In short, it runs like this:
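Isolated guinea pig papillary muscle paced at 1.0 Hz in Krebs-Henseleit solution (Ca2+ 3.2 mM, 30 °C). Compounds added cumulatively to the bath every 20 min. Contraction force recorded on oscillographic paper. pD2 = molar concentration giving 50% of maximum positive inotropic effect, read from concentration-response curves in five to six muscles; mean reported.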

For `CCCCC(=O)O[C@@H]1C2CCC3[C@@](C)(O)C4CC(O)C(C)(C)C4(O)C(O)C[C@]31C[C@@]2(C)O` (stereo not given in full), in data set [1], the LD50 came out at 0.17 mg/kg. The pD2 in the data set listed under Cavia porcellus came to 6.41. In data set [1], `CCC(=O)O[C@@H]1C2CCC3[C@@](C)(O)C4CC(O)C(C)(C)C4(O)C(O)C[C@]31C[C@@]2(C)O` (stereo not given in full) came in with an LD50 of 0.044 mg/kg. Further, the pD2 in the data set listed under Cavia porcellus is reported as 6.67.

As to `CC(C)(C)C(=O)O[C@@H]1C2CCC3[C@@](C)(O)C4CC(O)C(C)(C)C4(O)C(O)C[C@]31C[C@@]2(C)O` (stereo not given in full), the LD50 in data set [1] worked out at 0.36 mg/kg. The pD2 in the data set listed under Cavia porcellus is recorded as 5.78. `CC1(C)C(O)CC2C1(O)C(O)C[C@]13C[C@@](C)(O)C(CCC1[C@@]2(C)O)[C@H]3O` (stereo not given in full): the median lethal dose (LD50) in data set [1] stood at 0.45 mg/kg. The molecule also displayed a pD2 in the data set filed under Cavia porcellus of 6.15. In data set [1], `CC1(C)C(O)CC2C1(O)C(O)C[C@]13C[C@@](C)(O)C(CCC1[C@@]2(C)O)[C@H]3OC(=O)CCCl` (stereo not given in full) registered a median lethal dose (LD50) of 0.17 mg/kg. In the data set filed under Cavia porcellus, this molecule registered a pD2 of 6.96.

In data set [1], `CC1(C)[C@@H](O)C[C@@H]2[C@]1(O)[C@H](O)C[C@]13C[C@@](C)(O)[C@H](CCC1[C@@]2(C)O)[C@H]3O[C@H]1O[C@@H](CO)[C@H](O)[C@@H](O)[C@@H]1O` (stereo not given in full) registered an LD50 of less than 6 mg/kg. In addition, the pD2 in the data set listed under Cavia porcellus was less than 4.

`CCCCCCC(=O)O[C@@H]1C2CCC3[C@@](C)(O)C4CC(O)C(C)(C)C4(O)C(O)C[C@]31C[C@@]2(C)O` (stereo not given in full) gave a pD2 in the data set listed under Cavia porcellus of 5.32. Consider `CC1(C)C(O)CC2C1(O)C(O)C[C@]13C[C@@](C)(O)C(CCC1[C@@]2(C)O)[C@H]3OC(=O)C1CCCCC1` (stereo not given in full), for which the LD50 in data set [1] worked out at 0.31 mg/kg. In the data set filed under Cavia porcellus, this molecule showed a pD2 of 6.17. `CC1(C)C(O)CC2C1(O)C(O)C[C@]13C[C@@](C)(O)C(CCC1[C@@]2(C)O)[C@H]3OC(=O)c1ccccc1` (stereo not given in full) had an LD50 in data set [1] of 1.35 mg/kg. In the data set filed under Cavia porcellus, the pD2 worked out at 5.79.

In data set [1], `CC(O)C(=O)O[C@@H]1C2CCC3[C@@](C)(O)C4CC(O)C(C)(C)C4(O)C(O)C[C@]31C[C@@]2(C)O` (stereo not given in full) showed an LD50 of 0.08 mg/kg. In addition, in the data set filed under Cavia porcellus, the pD2 was determined as 6.54. In the same order, the values of `CCCC(=O)O[C@@H]1C2CCC3[C@@](C)(O)C4CC(O)C(C)(C)C4(O)C(O)C[C@]31C[C@@]2(C)O` (stereo not given in full) are 0.12 mg/kg and 6.81. Turning to `CCCCCC(=O)O[C@@H]1C2CCC3[C@@](C)(O)C4CC(O)C(C)(C)C4(O)C(O)C[C@]31C[C@@]2(C)O` (stereo not given in full), in data set [1], the LD50 amounted to 0.34 mg/kg. Further, the pD2 in the data set listed under Cavia porcellus is recorded as 5.75. In data set [1], `CC(=O)O[C@@H]1C2CCC3[C@@](C)(O)C4CC(O)C(C)(C)C4(O)C(O)C[C@]31C[C@@]2(C)O` (stereo not given in full) returned a median lethal dose (LD50) of 1.3 mg/kg. Further, in the data set filed under Cavia porcellus, the pD2 is on record as 6.31.
